In ChEMBL document CHEMBL1137716, “Novel modifications in the series of O-(2-phthalimidoethyl)-N-substituted thiocarbamates and their ring-opened congeners as non-nucleoside HIV-1 reverse transcriptase inhibitors” (Eur J Med Chem, 2009):
The source made the active and inactive calls. No rule for the calls is given here.

Assays:
[1] = Cytotoxicity against mock-infected human MT4 cells by MTT assay; type: cell-based
In short: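 Mock-infected MT-4 cells, tested in parallel with the antiviral assay; viability read by MTT method; CC50 is the concentration lowering viability by 50%; mean of three separate experiments, triplicate variation under 10%.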

[2] = system: Human immunodeficiency virus 1; assay: Antiviral activity against wild type HIV1 3B in human MT4 cells assessed as protection against viral induced cytopathogenicity by MTT assay; type: functional, organism-based; details: Human immunodeficiency virus 1, 3B
In short: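 MT-4 cells infected with HIV-1; 50% protection from virus-induced cytopathogenicity read by MTT method; EC50 in micromolar; mean of three separate experiments, triplicate samples varying under 10%.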

[3] = Selectivity index, ratio of CC50 for human MT4 cells to EC50 for HIV1 3B; type: toxicity, cell-based; details: read-out: Ratio CC50/EC50
In short: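 Ratio of CC50 in mock-infected MT-4 cells to EC50 for protection from HIV-1 cytopathogenicity, both read by MTT method.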

[4] = system: Human immunodeficiency virus 1; assay: Antiviral activity against HIV1 3B Y181C/K103N double mutant in human MT4 cells assessed as protection against viral induced cytopathogenicity by MTT assay; type: functional, organism-based
In short: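 MT-4 cells infected with HIV-1 carrying the NNRTI-resistance mutation were assayed for protection from virus-induced cytopathogenicity, read out as cell viability by MTT. EC50 is the compound concentration giving 50% protection. Values are means of three separate experiments, with variation among triplicate samples under 10%. Efavirenz served as the reference.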

SMILES	CC50 [1]	EC50 [2]	selectivity ratio [3]	Activity [4]
C[C@@H](COC(=S)Nc1ccc(Cl)cc1)NC(=O)c1ccccc1C(=O)O	> 100 µM	2.3 µM	> 43.5	inactive
O=C1c2ccccc2C(=O)N1CCOC(=S)Nc1ccc(Cl)c(C(F)(F)F)c1	84 µM	8 µM	10.5	–
N#Cc1ccc(NC(=S)OCCN2C(=O)c3ccccc3C2=O)cc1	–	0.07 µM	–	–
O=C1c2ccccc2C(=O)N1CCOC(=S)Nc1ccc([N+](=O)[O-])cc1Cl	> 100 µM	> 100 µM	–	–
Cc1cc(C)cc(NC(=S)OCCN2C(=O)c3ccccc3C2=O)c1	> 100 µM	4 µM	> 25	–
O=C1c2ccccc2C(=O)N1CCOC(=S)Nc1c(F)c(F)cc(F)c1F	> 100 µM	10 µM	> 10	inactive
Cc1cccc(Cl)c1NC(=S)OCCN1C(=O)c2ccccc2C1=O	> 100 µM	23 µM	> 4.3	–
O=C1c2ccccc2C(=O)N1CCOC(=S)Nc1cc(Cl)ccc1Cl	> 100 µM	42 µM	> 2.4	–
O=C(O)c1ccccc1C(=O)NCCOC(=S)Nc1c(F)c(F)cc(F)c1F	> 100 µM	71 µM	> 1.4	inactive
COc1ccc(NC(=S)OCCN2C(=O)c3ccccc3C2=O)cc1	–	0.03 µM	–	–
O=C(O)c1ccccc1C(=O)NCCOC(=S)Nc1ccc(Cl)c(Cl)c1Cl	> 100 µM	44 µM	> 2.3	inactive
O=C1c2ccccc2C(=O)N1CCOC(=S)Nc1cccc(Cl)c1Cl	> 100 µM	30 µM	> 3.3	–
Cc1ccc2c(c1)C(=O)N(CCOC(=S)Nc1ccc(Br)cc1)C2=O	59 µM	0.008 µM	7380	inactive
Cc1ccc2c(c1)C(=O)N(CCOC(=S)Nc1ccc(Cl)c(Cl)c1)C2=O	50 µM	0.2 µM	250	inactive
Cc1ccc(NC(=S)OCCN2C(=O)c3ccccc3C2=O)cc1	–	0.02 µM	–	–
COc1ccc(C)cc1NC(=S)OCCNC(=O)c1ccccc1C(=O)O	> 100 µM	88 µM	> 1.1	–
O=C1c2ccccc2C(=O)N1CCOC(=S)Nc1c(F)cccc1F	> 100 µM	7 µM	> 14.3	inactive
O=C1c2ccccc2C(=O)N1CCOC(=S)Nc1ccc(Cl)c(Cl)c1Cl	> 100 µM	11 µM	> 9.1	inactive
O=C(O)c1ccccc1C(=O)NCCOC(=S)Nc1c(F)cc(F)cc1F	> 100 µM	7.2 µM	> 13.9	inactive
O=C(O)c1ccccc1C(=O)NCCOC(=S)Nc1cc(F)cc(F)c1	> 100 µM	62 µM	> 1.6	inactive
Cc1ccc(NC(=S)OC[C@H](C)NC(=O)c2ccccc2C(=O)O)cc1	> 100 µM	13.8 µM	> 7.2	inactive
CC(=O)c1ccc(NC(=S)OCCN2C(=O)c3ccccc3C2=O)cc1	–	0.14 µM	–	–
Cc1cccc(C)c1NC(=S)OCCN1C(=O)c2ccccc2C1=O	> 100 µM	75 µM	> 1.3	–
O=C(O)c1ccccc1C(=O)NCCOC(=S)Nc1c(F)cccc1F	> 100 µM	45 µM	> 2.2	inactive
O=C1c2ccccc2C(=O)N1CCOC(=S)Nc1c(Cl)cc(Cl)cc1Cl	> 100 µM	10 µM	> 10	inactive
Cc1ccc(NC(=S)OCCN2C(=O)c3ccccc3C2=O)c(C)c1	> 100 µM	6 µM	> 16.7	–
Cc1ccc(NC(=S)OCCNC(=O)c2ccccc2C(=O)O)cc1Cl	> 100 µM	4.3 µM	> 23.2	–

SMILES	CC50 [1]	EC50 [2]	selectivity ratio [3]	Activity [4]
O=C1c2ccccc2C(=O)N1CCOC(=S)NCc1ccccc1	> 100 µM	26 µM	> 3.8	–
CCc1ccc(NC(=S)OCCN2C(=O)c3ccccc3C2=O)cc1	–	0.08 µM	–	–
COc1ccc(CCNC(=S)OCCN2C(=O)c3ccccc3C2=O)cc1OC	> 100 µM	8 µM	> 12.5	inactive
O=C1c2ccccc2C(=O)N1CCOC(=S)Nc1ccc(Cl)cc1Cl	> 100 µM	> 100 µM	–	–
CCCCNC(=S)OCCN1C(=O)c2ccccc2C1=O	> 100 µM	7.2 µM	> 13.9	inactive
O=C1c2ccccc2C(=O)N1CCOC(=S)NCc1ccco1	> 100 µM	> 100 µM	–	inactive
COc1ccc(Cl)cc1NC(=S)OCCN1C(=O)c2ccccc2C1=O	> 100 µM	48 µM	> 2.1	–
O=C1c2ccccc2C(=O)N1CCOC(=S)NC1CCCCCCC1	> 100 µM	0.6 µM	> 167	–
O=C1c2ccccc2C(=O)N1CCOC(=S)NC1CCCC1	> 100 µM	11 µM	> 9.1	–
Cc1ccc(Cl)cc1NC(=S)OCCN1C(=O)c2ccccc2C1=O	> 100 µM	> 100 µM	–	–
O=C1c2ccccc2C(=O)N1CCOC(=S)Nc1ccccc1	–	1.2 µM	–	–
O=C1c2ccccc2C(=O)N1CCOC(=S)Nc1ccc(F)cc1	–	0.1 µM	–	–
O=C1c2ccccc2C(=O)N1CCOC(=S)Nc1cc(Cl)cc(Cl)c1	> 100 µM	12 µM	> 8	–
C=CCNC(=S)OCCN1C(=O)c2ccccc2C1=O	> 100 µM	> 100 µM	–	–
O=C1c2ccccc2C(=O)N1CCOC(=S)Nc1ccc(I)cc1	–	0.02 µM	–	–
O=C1c2ccccc2C(=O)N1CCOC(=S)Nc1c(Cl)cccc1Cl	> 100 µM	21 µM	> 4.8	–
COc1ccc(NC(=S)OCCNC(=O)c2ccccc2C(=O)O)cc1OC	> 100 µM	16 µM	> 6.2	–
Cc1cc(Br)ccc1NC(=S)OCCN1C(=O)c2ccccc2C1=O	> 100 µM	19 µM	> 5.3	–
O=C1c2ccccc2C(=O)N1CCOC(=S)NC1CC1	> 100 µM	> 100 µM	–	–
Cc1ccc(NC(=S)OCCNC(=O)c2ccccc2C(=O)O)c(C)c1	> 100 µM	53 µM	> 1.9	–
Cc1cc(Cl)ccc1NC(=S)OCCN1C(=O)c2ccccc2C1=O	> 100 µM	27 µM	> 3.7	–
CC(COC(=S)Nc1ccc(Cl)cc1)N1C(=O)c2ccccc2C1=O (racemic)	–	0.05 µM	–	–
Cc1ccc(Cl)cc1NC(=S)OCCNC(=O)c1ccccc1C(=O)O	> 100 µM	30 µM	> 3.3	–
O=C1c2ccccc2C(=O)N1CCOC(=S)Nc1ccc(Br)cc1	–	0.03 µM	–	–
O=C1c2ccccc2C(=O)N1CCOC(=S)Nc1ccc(Cl)cc1	–	0.04 µM	–	–
Cc1ccc2c(c1)C(=O)N(CCOC(=S)Nc1ccc(Cl)cc1)C2=O	–	0.025 µM	–	–
